Screening data from PubChem.
This is one part of a sample in which hits are shown more often than they occur.
Hsp70 act = Hsp70 transcriptional activation, primary screen. actives 0.04% (n = 200,000). HeLa Hsp70 promoter luciferase reporter, luminescence; scaled: vehicle 0, proteasome-inhibitor control 100%. AID 1203. activation, % at 10 µM;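 active = activation above the mean across all tested compounds plus 3 SD, cutoff set per campaign, cut at about 5.5% in these data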;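 note: 100% = MG132 at 30 µM as the positive control and 0% = DMSO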
T cruzi inh = blocks replication of Trypanosoma cruzi. T. cruzi beta-gal in NIH3T3, luminescence, 90 h. inhibition, % (concentration not given with the values). actives 1.4% (n = 300,000). AID 1885;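 active = mean inhibition across valid replicates above about 55%, limit read from the data; inconclusive = mean below that limit but half or more replicates reach it; inactive = mean below it, under half of replicates reach it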;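 note: signal also drops with host cell toxicity which is not excluded here; 0% = plate median of DMSO wells and 100% = zero luminescence signal; higher percent means less beta-gal luminescence so fewer parasites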
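Assay system: NIH/3T3 host cells with β-galactosidase reporter T. cruzi; input: 5,000 host fibroblasts per well; compound: single 50 nL compound addition per well in DMSO; timing: ≥90 h infection period, 3 h prior cell attachment; measured by: GalScreen β-gal luminescence, detergent lysis, 60 min; evaluation: percent inhibition of parasite-derived β-gal signal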
HSF1 inh = HSF1 inhibition; activity change, negative = inhibition, % at 7.5 µM (by protocol); AID 2098; actives 0.77% (n = 300,000); NIH3T3-HGL HSE-luciferase, MG132-induced, luminescence 8 h; active compounds read low;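 active = more than half of replicate wells show activity change below -50%, luminescence cut by over half; inconclusive = some wells, but at most half, below -50%; inactive = no replicate well below -50%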;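 note: luciferase reports HSF-1 transcriptional activity via heat shock element; 0% = median of DMSO wells and -100% = zero luminescence signal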
Lmaj promast = inhibitors of Leishmania major promastigote growth; Leishmania major promastigotes, resazurin fluorescence viability; inhibition, % at 10 µM; actives 9% (n = 200,000); AID 1063; in the data active = inhibition above about 50%;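 note: promastigotes grown with compound for 44 hours at 28 °C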
HSF1 activator = increases HSF-1 driven luciferase reporter signal | activation, % at 9 µM | actives 1.7% (n = 300,000) | NIH3T3-HGL HSF-1 luciferase reporter, MG132, 8 h; 100% = twice DMSO control signal;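 active = mean replicate activation of at least 50% with a set share of replicates each reaching 50%; inconclusive = only one of those two conditions met; inactive = mean below 50% and too few replicates reaching it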;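 note: 0% = median of the neutral control wells and 100% = twice that signal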
* marks the source's active call; other numbers are inactive results; ? = inconclusive; · = not tested or not shown.

SMILES	Hsp70 act	T cruzi inh	HSF1 inh	Lmaj promast	HSF1 activator
CSCc1nc2scc(-c3ccccc3)c2c(=O)[nH]1	0	-2	-6	18	-1
Cc1cc(C(=O)OCC(=O)NCCC(C)C)c2ccccc2n1	0	-11	-3	-6	1
COc1ccc(/C=C2/SC(=O)N(CCC(=O)Nc3ccccc3C(=O)O)C2=S)cc1	·	-3	-12	·	-21
CCOC1(c2ccccc2)CC1C(=O)N/N=C/c1cccc([N+](=O)[O-])c1 (stereo not given)	·	·	1	·	0
CN(C)CCOCCOc1ccc(Cl)cc1Br	0	64*	-2	93*	-16
C=CCN1C(=O)NC(c2ccccc2)(C(F)(F)F)S/C1=C(\C#N)c1nnc(N2CCOCC2)n1-c1ccccc1 (stereo not given)	0	2	37	3	83*
O=C(Nc1ncc(S(=O)(=O)c2ccc([N+](=O)[O-])cc2)s1)c1ccc2ccccc2c1	0	55*	0	99*	-1
Oc1c(Cl)cc(Cl)cc1/C=N/NC(=S)NC1CC2C=CC1C2 (stereo not given)	·	-3	12	·	52*
CCOc1ccc(-n2c3nc4ccccc4nc3c3c(=O)n(Cc4ccco4)cnc32)cc1	0	·	·	-2	·
COc1cc(OC)cc(C(=O)Nc2cccc(N3CCCC3)c2)c1	0	68*	0	72*	-3
COc1ccc(C(=O)C2CCCN(C(=O)Cn3nc(C)cc3C)C2)cc1F (stereo not given)	·	-4	6	·	-2
Oc1cccc(C=NCc2ccccc2)c1O	0	-19	-8	-6	-9
CCSc1nnc(NC(=O)C2CC2c2ccccc2)s1 (stereo not given)	0	3	-7	82*	-2
Cc1ccc(C(c2cc(Cl)c3cccnc3c2O)N2CCN(C)CC2)cc1 (stereo not given)	·	30	-3	·	11
CCCCNC(=O)C1CCCN(S(=O)(=O)c2c(C)noc2/C=C/c2cccs2)C1 (stereo not given)	·	25	6	·	2
O=C(NNC(=O)c1cccnc1SCc1cccc([N+](=O)[O-])c1)c1ccccn1	0	65*	-33	98*	-34
O=C(Oc1ccccc1/C=C\C(=O)c1cc2ccccc2o1)c1cccc(F)c1	0	-28	199	79*	235*
CN(C)S(=O)(=O)c1cccc(NC(=S)N(CCC#N)Cc2cccnc2)c1	0	-7	-5	-3	6
CCOc1ccc2cc(C#N)c(SCC(=O)N3CCC(C)CC3)nc2c1	0	32	-2	18	21
CCOc1ccccc1N1CCN(C(=O)/C=C/c2cccc([N+](=O)[O-])c2)CC1	1	-14	·	6	·
COc1ccc(CNc2nc(NCc3ccc(OC)cc3)n(C(=O)c3ccccc3[N+](=O)[O-])n2)cc1	0	17	10	13	3
C=CCn1c(C)cc(C(=O)COC(=O)CNC(=O)c2ccccc2)c1C	0	-29	-82*	-7	-84
CCN(CC(=O)N1CCCC1)S(=O)(=O)c1ccc2ccccc2c1	·	3	-1	·	1
Cc1ccc2nc(-c3ccc(SCC(=O)Nc4ccc5c(c4)OCCO5)nc3)[nH]c2c1	0	-8	36	14	55*
COc1ccc(NC(=O)C(=O)NCCO)cc1Cl	0	-1	-1	42	7
SMILES	Hsp70 act	T cruzi inh	HSF1 inh	Lmaj promast	HSF1 activator
O=C(O)C1CCCN(S(=O)(=O)c2ccc3c(c2)OCCO3)C1 (stereo not given)	0	0	3	-7	0
COc1ccc(C(=O)/C=C/C(=O)N(CC(=O)NC2CCCCC2)CC2CCCO2)c(O)c1 (stereo not given)	0	50	1	12	4
CCCCC1=NN2CCS(=O)(=O)N=C2S1	0	-3	0	-9	1
Cc1cc(Br)c(Cl)cc1NC(=O)CN1C(=O)C2C3CC(c4ccccc4)C(C3)C2C1=O (stereo not given)	0	56*	3	84*	10
COc1ccc(OC)c(NC(=O)CC2SC(=Nc3ccc(F)cc3)N(CCC3=CCCCC3)C2=O)c1 (stereo not given)	0	37	0	55*	5
CN1CCCN(C(c2ccccc2)c2ccc(Cl)cc2)CC1 (stereo not given)	0	27	-1	99*	6
COc1ccc2nc(COC(=O)c3cccs3)c(C(C)=O)[n+]([O-])c2c1	·	-9	-54*	·	-63
CN(c1ccccc1)S(=O)(=O)c1ccc(C(=O)Nc2nnc(C3CC3)o2)cc1	0	?	-13	98*	-9
Fc1ccc(C(c2nnnn2CCc2ccccc2)N2CCCc3ccccc32)cc1 (stereo not given)	0	40	9	76*	-1
Clc1ccc(-n2nnnc2-c2cnc3ccccc3c2-c2ccccc2)cc1	·	·	2	·	12
CN(C(=O)CSc1nnc(-c2ccccc2)o1)c1c(N)n(Cc2ccccc2)c(=O)[nH]c1=O	0	0	-3	-6	-8
COc1ccc(NC(=S)N2CCN(C)CC2)cc1	·	12	-10	·	-10
O=C(Nn1cc(C(=O)Nc2ccccc2F)c2ccccc2c1=O)c1cnccn1	0	-16	-3	74*	2
COCCCN(C(=S)Nc1cccc(Cl)c1)C(C)c1ccncc1 (stereo not given)	0	0	1	63*	13
CN1CCN(C2=C(Cl)C(=O)N(C3CCCCC3)C2=O)CC1	0	34	6	95*	13
Cc1ccc(S(=O)(=O)NCc2ccccc2)cc1C(=O)N(C)CC(=O)Nc1c(Cl)cccc1Cl	·	-10	9	·	-13
CCn1ncc(C(=O)Nc2cccc(Cl)c2)c1C	0	-17	23	-1	62*
Cn1cc(/C=N/n2cnc3sc4c(c3c2=O)CCCC4)c2ccccc21	0	3	-6	12	-2
CCOc1ccc(S(=O)(=O)N/N=C2/CC(c3ccccc3)Oc3ccccc32)cc1 (stereo not given)	0	34	8	50*	12
O=C(Nc1ccc([N+](=O)[O-])c(NC(=O)c2cccnc2)c1)c1cccnc1	·	25	-7	·	-10
CS(=O)(=O)N1CCN(C/C=C/c2ccccc2)CC1	-1	-1	-5	2	-6
Cc1ccc(NC(=O)CCCC2CCCCC2)c(O)c1	·	-9	23	·	43
CC(=O)O[C@H]1CC[C@]2(C)[C@H]3CC=C4[C@@H]5[C@@H](C)[C@H](C)CC[C@]5(C(=O)O)CC[C@@]4(C)[C@]3(C)CC[C@H]2C1(C)C	·	-2	-4	·	-10
CCOC(=O)Cc1nc(-c2ccc(Cl)cc2)n[nH]1	0	-7	2	2	8
C/C(=N\Nc1ncc(Cl)cc1Cl)c1ccccn1	0	69*	-16	100*	-24
